Measured values reported in ChEMBL document CHEMBL3407362, “Design and synthesis of potent and multifunctional aldose reductase inhibitors based on quinoxalinones” (J Med Chem, 2015).
Active and inactive are the calls of the source. No cut-off for these calls is given here.

What was measured:
[1] = Antioxidant activity assessed as DPPH scavenging activity at 100 uM after 30 mins by UV spectrophotometry; format: physicochemical; settings: 0.5 h
[2] = target: Aldo-keto reductase family 1 member B1 (Rattus norvegicus, UniProt P07943); test: Inhibition of Wistar rat lenses ALR2 using D,L-glyceraldehyde as substrate preincubated for 10 mins before substrate addition measured after 4 mins by spectrophotometry
Rattus norvegicus = organism: Rattus norvegicus; test: Selectivity ratio for Wistar rat lenses ALR2 over Wistar rat kidney ALR1; format: tissue-based; settings: Lens of camera-type eye
[3] = Antioxidant activity assessed as DPPH scavenging activity after 30 mins by UV spectrophotometry; format: physicochemical
Brain = test: Antioxidant activity in rat brain assessed as inhibition of lipid peroxidation by TBARS assay; format: functional, tissue-based
How it was run: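 Fresh rat brain homogenized in ice-cold saline, centrifuged; lipoperoxidation driven by Fe(III)/ascorbic acid, compounds at 100 μM; malondialdehyde measured as TBARS (trichloroacetic acid, then thiobarbituric acid, red color at 532 nm); protein by Coomassie method.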

[4] = Antioxidant activity assessed as DPPH scavenging activity at 50 uM after 30 mins by UV spectrophotometry; format: physicochemical; settings: 0.5 h
[5] = Antioxidant activity assessed as DPPH scavenging activity at 10 uM after 30 mins by UV spectrophotometry; format: physicochemical; settings: 0.5 h

Row | IC50 [2] [nM] | SMILES | Selectivity ratio (Rattus norvegicus) | other results
1 | 652 | O=C(O)Cn1c(=O)c(CCc2ccc(O)cc2)nc2ccc(F)cc21 | – | Activity [1]: 14.7%
2 | 1110 | O=C(O)Cn1c(=O)c(Cc2ccccc2)nc2ccccc21 | – | –
3 | 2590 | O=C(O)Cn1c(=O)c(-c2ccc(O)cc2)nc2ccccc21 | – | –
4 | 69 | O=C(O)Cn1c(=O)c(-c2ccc(O)cc2O)nc2ccc(Cl)cc21 | – | –
5 | 1520 | O=C(O)Cn1c(=O)c(-c2ccc(F)cc2)nc2ccc(Cl)cc21 | – | –
6 | 5980 | O=C(O)Cn1c(=O)c(-c2ccccc2)nc2ccccc21 | – | –
7 | 395 | O=C(O)Cn1c(=O)c(Sc2ccc(Cl)cc2)nc2ccc(Br)cc21 | 8.3 | –
8 | 421 | O=C(O)Cn1c(=O)c(Sc2ccccc2)nc2ccccc21 | 2.7 | –
9 | 2130 | O=C(O)Cn1c(=O)c(-c2ccc(F)cc2)nc2ccc(-c3ccc(F)cc3)cc21 | – | –
10 | 182 | O=C(O)Cn1c(=O)c(/C=C/c2ccc(O)cc2)nc2ccccc21 | – | Activity [1]: 71.8%; IC50 [3]: 51500 nM; inhibition (Brain): Active
11 | 467 | O=C(O)Cn1c(=O)c(Sc2ccc(Br)cc2)nc2ccc(Br)cc21 | 3.7 | –
12 | 419 | COc1cc(/C=C/c2nc3ccccc3n(CC(=O)O)c2=O)ccc1O | – | Activity [1]: 95.4%; Activity [4]: 68.8%; Activity [5]: 39.6%; IC50 [3]: 24100 nM; inhibition (Brain): Active
13 | 139 | O=C(O)Cn1c(=O)c(-c2ccc(O)cc2O)nc2cc(Br)ccc21 | – | –
14 | 56 | O=C(O)Cn1c(=O)c(Sc2ccc(Cl)cc2)nc2ccc(F)cc21 | 3.1 | –
15 | 4180 | COc1ccc(/C=C/c2nc3ccccc3n(CC(=O)O)c2=O)cc1 | – | –
16 | 158 | O=C(O)Cn1c(=O)c(Sc2ccc(Cl)cc2)nc2ccc(Cl)cc21 | 5.1 | –
17 | 874 | O=C(O)Cn1c(=O)c(-c2ccc(F)cc2)nc2ccc(F)cc21 | – | –
18 | 397 | O=C(O)Cn1c(=O)c(-c2ccc(O)cc2O)nc2ccccc21 | – | –

Row | IC50 [2] [nM] | SMILES | Selectivity ratio (Rattus norvegicus) | other results
19 | 296 | O=C(O)Cn1c(=O)c(Sc2ccc(Br)cc2)nc2ccccc21 | 6.9 | –
20 | 273 | O=C(O)Cn1c(=O)c(Sc2ccc(Cl)cc2)nc2ccccc21 | 1.9 | –
21 | 91 | O=C(O)Cn1c(=O)c(-c2ccc(O)cc2O)nc2ccc(Br)cc21 | – | –
22 | 191 | O=C(O)Cn1c(=O)c(Sc2ccc(Br)cc2)nc2ccc(F)cc21 | 1.9 | –
23 | 238 | O=C(O)Cn1c(=O)c(-c2cc3ccccc3s2)nc2ccc(Cl)cc21 | – | –
24 | 153 | O=C(O)Cn1c(=O)c(/C=C/c2ccc(O)cc2)nc2ccc(F)cc21 | – | Activity [1]: 67.2%; inhibition (Brain): Active
25 | 3340 | O=C(O)Cn1c(=O)c(-c2ccc(O)cc2O)nc2ccc(Cc3ccc(F)cc3)cc21 | – | –
26 | 95 | O=C(O)Cn1c(=O)c(-c2ccc(O)cc2O)nc2cc(Cl)ccc21 | – | –
27 | 639 | O=C(O)Cn1c(=O)c(-c2c[nH]c3ccccc23)nc2ccccc21 | – | –
28 | 798 | O=C(O)Cn1c(=O)c(CCc2ccc(O)cc2)nc2ccccc21 | – | Activity [1]: 16.2%
29 | 326 | O=C(O)Cn1c(=O)c(Sc2ccc(Br)cc2)nc2ccc(Cl)cc21 | 6.1 | –
30 | 468 | O=C(O)Cn1c(=O)c(Oc2ccccc2)nc2ccccc21 | 12.5 | –
31 | 63 | O=C(O)Cn1c(=O)c(-c2ccc(O)cc2O)nc2cc(F)ccc21 | – | –
32 | 32 | O=C(O)Cn1c(=O)c(-c2ccc(O)cc2O)nc2ccc(F)cc21 | – | –
33 | 368 | O=C(O)Cn1c(=O)c(-c2c[nH]c3ccccc23)nc2ccc(Br)cc21 | – | –
34 | 3380 | O=C(O)Cn1c(=O)c(-c2ccc(F)cc2)nc2ccccc21 | – | –
35 | 319 | O=C(O)Cn1c(=O)c(Sc2ccc(Br)cc2)nc2cc(Br)ccc21 | 10.2 | –
